Data from the M2OR odorant receptor database.

biological target: T1, OR5M3 (Homo sapiens) (UniProt Q8NGP4); details: stereoisomer not certain
T1 sequence (whole entry): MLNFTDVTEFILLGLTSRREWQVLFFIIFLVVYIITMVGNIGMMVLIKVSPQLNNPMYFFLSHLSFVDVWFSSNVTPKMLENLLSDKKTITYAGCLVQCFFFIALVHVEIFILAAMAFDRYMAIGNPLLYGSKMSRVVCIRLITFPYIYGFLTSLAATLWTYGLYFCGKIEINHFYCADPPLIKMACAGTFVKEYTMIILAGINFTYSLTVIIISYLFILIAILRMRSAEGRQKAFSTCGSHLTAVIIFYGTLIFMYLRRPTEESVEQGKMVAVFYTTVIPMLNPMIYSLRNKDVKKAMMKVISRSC
Method in brief: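 Whether a receptor–molecule pair is responsive (active) rests on the original authors' judgment that its measured signal was statistically different from baseline. Pairs without that judgment are non-responsive (inactive). Sources used varied assay methods, commonly transient luciferase assays in mammalian cell lines.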
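Also: active if original authors judged signal statistically different from baseline.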

Odorant receptor agonist call, inactive:
CC(=O)C1=NCCS1
CCCCCCC=CC=O
CCCCC(=O)O
CSCCCO
CCCSSCCC
CCCC(O)CC(=O)OCC (configuration not stated)
CCCCCCCCCO
CCOC(=O)CCC(C)C
CSC
Cc1cccc(O)c1
Cc1occc(=O)c1O
CCCCCC=O
CCCCCCCC1CCC(=O)O1 (configuration not stated)
COC1=C(C)OC(C)C1=O (configuration not stated)
CC=Cc1ccc(OC)cc1
CCCCCCOC(C)=O
CSCSC
CCCCCC(C)O (configuration not stated)
C=CC(O)CCCCC (configuration not stated)
CCC=CCCC=O
CC1=CCC(C(C)C)C=C1 (configuration not stated)
CCC(C)CCC(=O)[O-] (configuration not stated)
CC=CC(=O)C1=C(C)CCCC1(C)C
CCCCCC1CCC(=O)O1 (configuration not stated)
CCOC(=O)CCSC
CCCCC(CC)CCC(=O)O (configuration not stated)
OCCc1ccccc1
CC(=O)OCC=Cc1ccccc1
CCCc1ccc(O)c(OC)c1
CCCCCCCCCC(=O)[O-].[H+]
Cc1c[nH]c2ccccc12
CCC(=O)C1=NCCC1
